Data published in ChEMBL document CHEMBL1275556, “High prevalence of plasmid-mediated quinolone resistance genes qnr and aac(6')-Ib-cr in clinical isolates of Enterobacteriaceae from nine teaching hospitals in China” (2008).
≈ marks a conversion by molar mass, not a printed value.

Tests used:
Assay type in all cases: functional
Enterobacter cloacae [1] = assay: Antimicrobial activity against aac(6')-Ib-cr-negative Enterobacter cloacae FJ61T harboring qnrS gene by agar dilution method
Enterobacter cloacae [2] = assay: Antimicrobial activity against aac(6')-Ib-cr-negative Enterobacter cloacae GZ51T harboring qnrA gene by agar dilution method
Klebsiella pneumoniae [3] = assay: Antimicrobial activity against aac(6')-Ib-cr-positive Klebsiella pneumoniae JN132T harboring qnrB gene by agar dilution method in presence of clavulanic acid
How it was run: (§1)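 Transconjugants came from conjugation of qnr and/or aac(6')-Ib-cr donors into azide-resistant E. coli J53. […] MICs were measured by CLSI agar dilution (M7-A7) and interpreted per M100-S17.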

Escherichia coli [4] = assay: Antimicrobial activity against aac(6')-Ib-cr-negative Escherichia coli PU12 harboring GyrA S83L mutant, wild-type GyrB, ParC and qnrS genes by agar dilution method in presence of clavulanic acid
How it was run: (§2)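 MICs were determined by CLSI agar dilution (M7-A7) and interpreted by CLSI M100-S17 breakpoints. The curator's line names the β-lactamase inhibitor added.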

Enterobacter cloacae [5] = assay: Antimicrobial activity against aac(6')-Ib-cr-negative Enterobacter cloacae GZ51T harboring qnrA gene by agar dilution method in presence of clavulanic acid
How it was run: (§3)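 Transconjugants came from conjugation of qnr and/or aac(6')-Ib-cr-carrying donors with azide-resistant E. coli J53. […] MICs were determined by CLSI agar dilution (M7-A7) and interpreted by M100-S17.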

Enterobacter cloacae [6] = assay: Antimicrobial activity against aac(6')-Ib-cr-negative Enterobacter cloacae FJ67T harboring qnrS gene by agar dilution method in presence of clavulanic acid; how it was run: as §3
Escherichia coli [7] = assay: Antimicrobial activity against Escherichia coli J53 harboring wild-type GyrA, ParC, GyrB genes by agar dilution method in presence of beta-lactamase inhibitor clavulanic acid; how it was run: as §2
Klebsiella pneumoniae [8] = assay: Antimicrobial activity against aac(6')-Ib-cr-negative Klebsiella pneumoniae SY22 harboring GyrA S83I, ParC S80I mutant, wild-type GyrB and qnrS genes by agar dilution method
How it was run: (§4)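 MICs were determined by the CLSI agar dilution method (M7-A7) and interpreted against CLSI M100-S17 breakpoints.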

Klebsiella pneumoniae [9] = assay: Antimicrobial activity against aac(6')-Ib-cr-positive Klebsiella pneumoniae WH99T harboring qnrB gene by agar dilution method in presence of clavulanic acid; how it was run: as §3
Citrobacter freundii [10] = assay: Antimicrobial activity against aac(6')-Ib-cr-positive Citrobacter freundii JS33 harboring GyrA T83I mutant, wild-type ParC, GyrB, qnrA and qnrB genes by agar dilution method in presence of clavulanic acid; how it was run: as §2
Klebsiella pneumoniae [11] = assay: Antimicrobial activity against aac(6')-Ib-cr-positive Klebsiella pneumoniae JN41 harboring GyrA S83I, ParC S80I mutant, wild-type GyrB and qnrB genes by agar dilution method in presence of clavulanic acid; how it was run: as §2
Klebsiella pneumoniae [12] = assay: Antimicrobial activity against aac(6')-Ib-cr-positive Klebsiella pneumoniae JN41T harboring qnrB gene by agar dilution method in presence of clavulanic acid; how it was run: as §3
Enterobacter cloacae [13] = assay: Antimicrobial activity against aac(6')-Ib-cr-negative Enterobacter cloacae FJ67 harboring […] and qnrS genes by agar dilution method in presence of clavulanic acid; how it was run: as §4
Enterobacter cloacae [14] = assay: Antimicrobial activity against aac(6')-Ib-cr-negative Enterobacter cloacae FJ61 harboring GyrA S83I, GyrA D87A, ParC S80I mutant, wild-type GyrB and qnrS genes by agar dilution method
Enterobacter cloacae [15] = assay: Antimicrobial activity against aac(6')-Ib-cr-negative Enterobacter cloacae SH39T harboring qnrA gene by agar dilution method in presence of clavulanic acid; how it was run: as §3
Escherichia coli [16] = assay: Antimicrobial activity against aac(6')-Ib-cr-negative Escherichia coli PU12 harboring GyrA S83L mutant, wild-type GyrB, ParC and qnrS genes by agar dilution method; how it was run: as §4
Citrobacter freundii [17] = assay: Antimicrobial activity against aac(6')-Ib-cr-positive Citrobacter freundii JS33T harboring qnrA gene by agar dilution method in presence of clavulanic acid; how it was run: as §3
Enterobacter cloacae [18] = assay: Antimicrobial activity against aac(6')-Ib-cr-negative Enterobacter cloacae GZ51 harboring qnrA gene by agar dilution method
Citrobacter freundii [19] = assay: Antimicrobial activity against aac(6')-Ib-cr-positive Citrobacter freundii JS33 harboring GyrA T83I mutant, wild-type ParC, GyrB, qnrA and qnrB genes by agar dilution method; how it was run: as §4
Klebsiella pneumoniae [20] = assay: Antimicrobial activity against aac(6')-Ib-cr-positive Klebsiella pneumoniae GZ40 harboring GyrA S83I, ParC S80I mutant, wild-type GyrB and qnrB genes by agar dilution method; how it was run: as §4
Citrobacter freundii [21] = assay: Antimicrobial activity against aac(6')-Ib-cr-positive Citrobacter freundii JN1 harboring GyrA T83I, ParC S80I mutant, wild-type GyrB and qnrA genes by agar dilution method in presence of clavulanic acid; how it was run: as §4
Enterobacter cloacae [22] = assay: Antimicrobial activity against aac(6')-Ib-cr-negative Enterobacter cloacae FJ61 harboring GyrA S83I, GyrA D87A, ParC S80I mutant, wild-type GyrB and qnrS genes by agar dilution method in presence of Tazobactam; how it was run: as §4
Klebsiella pneumoniae [23] = assay: Antimicrobial activity against aac(6')-Ib-cr-negative Klebsiella pneumoniae SY22 harboring GyrA S83I, ParC S80I mutant, wild-type GyrB and qnrS genes by agar dilution method in presence of Tazobactam
How it was run: (§5)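 MICs measured by CLSI agar dilution (M7-A7) and interpreted against CLSI M100-S17 breakpoints. Strains were clinical Enterobacteriaceae isolates or the azide-resistant E. coli J53 recipient.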

Citrobacter freundii [24] = assay: Antimicrobial activity against aac(6')-Ib-cr-positive Citrobacter freundii JN1T by agar dilution method in presence of Tazobactam
How it was run: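 MIC by CLSI agar dilution (M7-A7), with categories interpreted per CLSI M100-S17.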

Citrobacter freundii [25] = assay: Antimicrobial activity against aac(6')-Ib-cr-positive Citrobacter freundii JS33T harboring qnrA gene by agar dilution method in presence of Tazobactam; how it was run: as §4
Citrobacter freundii [26] = assay: Antimicrobial activity against aac(6')-Ib-cr-negative Citrobacter freundii JN64 harboring GyrA T83I, wild-type ParC, GyrB and qnrA genes by agar dilution method in presence of Tazobactam; how it was run: as §4
Escherichia coli [27] = assay: Antimicrobial activity against aac(6')-Ib-cr-positive Escherichia coli FJ3 harboring GyrA S83L, ParC S80R mutant, wild-type GyrB and qnrB genes by agar dilution method in presence of Tazobactam; how it was run: as §5
Citrobacter freundii [28] = assay: Antimicrobial activity against aac(6')-Ib-cr-positive Citrobacter freundii TJ15 harboring GyrA T83I, ParC S80I mutant, wild-type GyrB, qnrB genes by agar dilution method in presence of Tazobactam; how it was run: as §4
Citrobacter freundii [29] = assay: Antimicrobial activity against aac(6')-Ib-cr-positive Citrobacter freundii JS33 harboring GyrA T83I mutant, wild-type ParC, GyrB, qnrA and qnrB genes by agar dilution method in presence of Tazobactam; how it was run: as §4
Enterobacter cloacae [30] = assay: Antimicrobial activity against aac(6')-Ib-cr-negative Enterobacter cloacae GZ47 harboring qnrB and qnrS genes by agar dilution method in presence of Tazobactam; how it was run: as §4
Klebsiella pneumoniae [31] = assay: Antimicrobial activity against aac(6')-Ib-cr-positive Klebsiella pneumoniae JN132T harboring qnrB gene by agar dilution method in presence of Tazobactam; how it was run: as §1
Citrobacter freundii [32] = assay: Antimicrobial activity against aac(6')-Ib-cr-positive Citrobacter freundii TJ15T harboring wild-type GyrA, ParC, GyrB genes by agar dilution method in presence of Tazobactam; how it was run: as §4

CO/N=C(\C(=O)N[C@@H]1C(=O)N2C(C(=O)O)=C(COC(C)=O)CS[C@H]12)c1csc(N)n1 [CEFOTAXIME]
MIC (Enterobacter cloacae [1]): 0.032 µg/mL (≈ 0.0703 µM)
MIC (Enterobacter cloacae [2]): 32 µg/mL (≈ 70.3 µM)
MIC (Klebsiella pneumoniae [3]): 1 µg/mL
MIC (Escherichia coli [4]): 0.032 µg/mL
MIC (Enterobacter cloacae [5]): 0.032 µg/mL
MIC (Enterobacter cloacae [6]): 0.032 µg/mL
MIC (Escherichia coli [7]): 0.032 µg/mL
MIC (Klebsiella pneumoniae [8]): 2 µg/mL (≈ 4.39 µM)
MIC (Klebsiella pneumoniae [9]): 0.064 µg/mL
MIC (Citrobacter freundii [10]): 64 µg/mL
MIC (Klebsiella pneumoniae [11]): 0.032 µg/mL
MIC (Klebsiella pneumoniae [12]): 0.032 µg/mL
MIC (Enterobacter cloacae [13]): 0.25 µg/mL
MIC (Enterobacter cloacae [14]): 256 µg/mL (≈ 562 µM)
MIC (Enterobacter cloacae [15]): 0.032 µg/mL
MIC (Escherichia coli [16]): 16 µg/mL (≈ 35.1 µM)
MIC (Citrobacter freundii [17]): 0.032 µg/mL
MIC (Enterobacter cloacae [18]): 64 µg/mL (≈ 141 µM)
MIC (Citrobacter freundii [19]): 8 µg/mL (≈ 17.6 µM)
MIC (Klebsiella pneumoniae [20]): > 256 µg/mL
MIC (Citrobacter freundii [21]): 128 µg/mL

CCN1CCN(C(=O)N[C@@H](C(=O)N[C@@H]2C(=O)N3[C@@H]2SC(C)(C)[C@@H]3C(=O)O)c2ccccc2)C(=O)C1=O [PIPERACILLIN]
MIC (Enterobacter cloacae [22]): 8 µg/mL
MIC (Klebsiella pneumoniae [23]): 4 µg/mL
MIC (Citrobacter freundii [24]): 2 µg/mL
MIC (Citrobacter freundii [25]): 4 µg/mL
MIC (Citrobacter freundii [26]): > 256 µg/mL
MIC (Escherichia coli [27]): 2 µg/mL
MIC (Citrobacter freundii [28]): 4 µg/mL
MIC (Citrobacter freundii [29]): 8 µg/mL
MIC (Enterobacter cloacae [30]): 4 µg/mL
MIC (Klebsiella pneumoniae [31]): 4 µg/mL
MIC (Citrobacter freundii [32]): 1 µg/mL
